Measured values from ChEMBL document CHEMBL1629612, “Characterization and sequence analysis of extended-spectrum-{beta}-lactamase-encoding genes from Escherichia coli, Klebsiella pneumoniae, and Proteus mirabilis isolates collected during tigecycline phase 3 clinical trials” (2009).
Converted amounts (≈) assume the structure as drawn.

Experiments:
Type in all cases: functional
Escherichia coli [1] = assay: Antimicrobial activity against Escherichia coli expressing beta-lactamase AmpC and extended-spectrum beta-lactamase by Etest
How it was run: (§1)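 Clinical isolates from tigecycline phase 3 trials were received as frozen primary cultures. Serial isolates from one patient were riboprinted, and only the first of identical strains was kept. β-Lactamase genes were assigned by PCR. ESBL confirmation used Etest ESBL strips carrying ceftazidime or cefotaxime, alone and combined with clavulanic acid, following the strip maker's instructions.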

Escherichia coli [2] = assay: Antimicrobial activity against Escherichia coli expressing beta-lactamase AmpC by Etest; how it was run: as §1
Klebsiella pneumoniae [3] = assay: Antimicrobial activity against Klebsiella pneumoniae expressing beta-lactamase CTX by Etest based on multiple determinants
How it was run: (§2)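 Clinical isolates from tigecycline phase 3 trials were received as frozen primary cultures. Repeat isolates from one patient were riboprinted, and only the first of identical strains was kept. β-lactamase genes were assigned by PCR against control strains, plus isoelectric focusing. ESBL confirmation used Etest ESBL strips carrying ceftazidime or cefotaxime with clavulanic acid, read per the manufacturer's instructions.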

Escherichia coli [4] = assay: Antimicrobial activity against Escherichia coli expressing beta-lactamase CTX and SHV by Etest; how it was run: as §1
Escherichia coli [5] = assay: Antimicrobial activity against Escherichia coli expressing beta-lactamase CTX by Etest based on multiple determinants; how it was run: as §1
Klebsiella pneumoniae [6] = assay: Antimicrobial activity against Klebsiella pneumoniae extended-spectrum beta-lactamase producing isolate by Etest; how it was run: as §2
Proteus mirabilis [7] = assay: Antimicrobial activity against Proteus mirabilis extended-spectrum beta-lactamase producing isolate by Etest; how it was run: as §2
Escherichia coli [8] = assay: Antimicrobial activity against Escherichia coli expressing beta-lactamase SHV by Etest; how it was run: as §1
Escherichia coli [9] = assay: Antimicrobial activity against Escherichia coli expressing beta-lactamase CTX by Etest based on single determinant; how it was run: as §1
Klebsiella pneumoniae [10] = assay: Antimicrobial activity against Klebsiella pneumoniae expressing beta-lactamase SHV by Etest based on single determinant; how it was run: as §2
Klebsiella pneumoniae [11] = assay: Antimicrobial activity against Klebsiella pneumoniae expressing beta-lactamase SHV by Etest based on multiple determinants; how it was run: as §2
Klebsiella pneumoniae [12] = assay: Antimicrobial activity against Klebsiella pneumoniae expressing beta-lactamase CTX by Etest based on single determinant; how it was run: as §2
Klebsiella pneumoniae [13] = assay: Antimicrobial activity against Klebsiella pneumoniae expressing extended-spectrum beta-lactamase and beta-lactamase AmpC by Etest; how it was run: as §1
Proteus mirabilis [14] = assay: Antimicrobial activity against Proteus mirabilis expressing extended-spectrum beta-lactamase by Etest based on single determinant; how it was run: as §2
Proteus mirabilis [15] = assay: Antimicrobial activity against Proteus mirabilis expressing extended-spectrum beta-lactamase by Etest based on multiple determinants; how it was run: as §2
Proteus mirabilis [16] = assay: Antimicrobial activity against Proteus mirabilis expressing beta-lactamase AmpC by Etest; how it was run: as §2
Escherichia coli [17] = assay: Antimicrobial activity against Escherichia coli extended-spectrum beta-lactamase producing isolate by Etest; how it was run: as §1
Klebsiella pneumoniae [18] = assay: Antimicrobial activity against Klebsiella pneumoniae expressing beta-lactamase SHV and CTX by Etest; how it was run: as §2
Klebsiella pneumoniae [19] = assay: Antimicrobial activity against Klebsiella pneumoniae expressing beta-lactamase DHA by Etest; how it was run: as §1

| SMILES | MIC50 (Escherichia coli [1]) [mg/L] | MIC90 (Escherichia coli [1]) [mg/L] | MIC (Escherichia coli [2]) [mg/L] | MIC50 (Klebsiella pneumoniae [3]) [mg/L] | MIC90 (Klebsiella pneumoniae [3]) [mg/L] | MIC50 (Escherichia coli [4]) [mg/L] | MIC90 (Escherichia coli [4]) [mg/L] | MIC50 (Escherichia coli [5]) [mg/L] | MIC90 (Escherichia coli [5]) [mg/L] | MIC50 (Klebsiella pneumoniae [6]) [mg/L] | MIC90 (Klebsiella pneumoniae [6]) [mg/L] | MIC50 (Proteus mirabilis [7]) [mg/L] | MIC90 (Proteus mirabilis [7]) [mg/L] | MIC (Escherichia coli [8]) [mg/L] | MIC50 (Escherichia coli [9]) [mg/L] | MIC90 (Escherichia coli [9]) [mg/L] | MIC50 (Klebsiella pneumoniae [10]) [mg/L] | MIC90 (Klebsiella pneumoniae [10]) [mg/L] | MIC (Klebsiella pneumoniae [11]) [mg/L] | MIC50 (Klebsiella pneumoniae [12]) [mg/L] | other results |
| --- | --- | --- | --- | --- | --- | --- | --- | --- | --- | --- | --- | --- | --- | --- | --- | --- | --- | --- | --- | --- | --- |
| CO/N=C(\C(=O)N[C@@H]1C(=O)N2C(C(=O)[O-])=C(C[N+]3(C)CCCC3)CS[C@H]12)c1csc(N)n1 [CEFEPIME] | 16 (≈ 33.3 µM) | > 16 | 2 (≈ 4.16 µM) | 16 (≈ 33.3 µM) | > 16 | 16 (≈ 33.3 µM) | > 16 | 16 (≈ 33.3 µM) | > 16 | 8 (≈ 16.6 µM) | > 16 | 2 (≈ 4.16 µM) | > 16 | 2 (≈ 4.16 µM) | 16 (≈ 33.3 µM) | > 16 | ≤ 2 | > 16 | 2 (≈ 4.16 µM) | 16 (≈ 33.3 µM) | MIC90 (Klebsiella pneumoniae [12]): > 16 mg/L; MIC (Klebsiella pneumoniae [13]): 2 mg/L (≈ 4.16 µM); MIC (Proteus mirabilis [14]): 1 mg/L (≈ 2.08 µM); MIC (Proteus mirabilis [15]): 1 mg/L (≈ 2.08 µM); MIC (Proteus mirabilis [16]): 2 mg/L (≈ 4.16 µM) |
| CO/N=C(\C(=O)N[C@@H]1C(=O)N2C(C(=O)O)=C(COC(C)=O)CS[C@H]12)c1csc(N)n1 [CEFOTAXIME] | > 32 | > 32 | 4 (≈ 8.78 µM) | > 32 | > 32 | > 32 | > 32 | > 32 | > 32 | > 32 | > 32 | 32 (≈ 70.3 µM) | > 32 | 4 (≈ 8.78 µM) | > 32 | > 32 | 16 (≈ 35.1 µM) | > 32 | 2 (≈ 4.39 µM) | > 32 | MIC50 (Escherichia coli [17]): > 32 mg/L; MIC90 (Escherichia coli [17]): > 32 mg/L; MIC90 (Klebsiella pneumoniae [12]): > 32 mg/L; MIC50 (Klebsiella pneumoniae [18]): > 32 mg/L; MIC90 (Klebsiella pneumoniae [18]): > 32 mg/L; MIC (Klebsiella pneumoniae [13]): 1 mg/L (≈ 2.2 µM); MIC (Klebsiella pneumoniae [19]): 2 mg/L (≈ 4.39 µM); MIC (Proteus mirabilis [14]): 0.25 mg/L (≈ 0.549 µM); MIC (Proteus mirabilis [15]): 8 mg/L (≈ 17.6 µM); MIC (Proteus mirabilis [16]): 16 mg/L (≈ 35.1 µM) |
| CC(C)(O/N=C(\C(=O)N[C@@H]1C(=O)N2C(C(=O)[O-])=C(C[n+]3ccccc3)CS[C@H]12)c1csc(N)n1)C(=O)O [CEFTAZIDIME] | > 32 | > 32 | 4 (≈ 7.32 µM) | 32 (≈ 58.5 µM) | > 64 | 16 (≈ 29.3 µM) | 64 (≈ 117 µM) | 32 (≈ 58.5 µM) | 64 (≈ 117 µM) | 32 (≈ 58.5 µM) | > 64 | 64 (≈ 117 µM) | > 64 | 16 (≈ 29.3 µM) | 16 (≈ 29.3 µM) | 64 (≈ 117 µM) | 8 (≈ 14.6 µM) | > 64 | 16 (≈ 29.3 µM) | 32 (≈ 58.5 µM) | MIC50 (Escherichia coli [17]): 32 mg/L (≈ 58.5 µM); MIC90 (Escherichia coli [17]): > 64 mg/L; MIC90 (Klebsiella pneumoniae [12]): > 64 mg/L; MIC50 (Klebsiella pneumoniae [18]): 64 mg/L (≈ 117 µM); MIC90 (Klebsiella pneumoniae [18]): > 64 mg/L; MIC (Klebsiella pneumoniae [13]): 4 mg/L (≈ 7.32 µM); MIC (Klebsiella pneumoniae [19]): 64 mg/L (≈ 117 µM); MIC (Proteus mirabilis [14]): 2 mg/L (≈ 3.66 µM); MIC (Proteus mirabilis [15]): 2 mg/L (≈ 3.66 µM); MIC (Proteus mirabilis [16]): 64 mg/L (≈ 117 µM) |
| CO/N=C(\C(=O)N[C@@H]1C(=O)N2C(C(=O)O)=C(CSc3nc(=O)c(O)nn3C)CS[C@H]12)c1csc(N)n1 [CEFTRIAXONE] | > 32 | > 32 | 4 (≈ 7.21 µM) | > 32 | > 32 | > 32 | > 32 | > 32 | > 32 | > 32 | > 32 | 8 (≈ 14.4 µM) | 32 (≈ 57.7 µM) | 4 (≈ 7.21 µM) | > 32 | > 32 | 8 (≈ 14.4 µM) | > 32 | 2 (≈ 3.61 µM) | > 32 | MIC50 (Escherichia coli [17]): > 32 mg/L; MIC90 (Escherichia coli [17]): > 32 mg/L; MIC90 (Klebsiella pneumoniae [12]): > 32 mg/L; MIC50 (Klebsiella pneumoniae [18]): > 32 mg/L; MIC90 (Klebsiella pneumoniae [18]): > 32 mg/L; MIC (Klebsiella pneumoniae [13]): 2 mg/L (≈ 3.61 µM); MIC (Klebsiella pneumoniae [19]): 1 mg/L (≈ 1.8 µM); MIC (Proteus mirabilis [14]): 1 mg/L (≈ 1.8 µM); MIC (Proteus mirabilis [15]): 2 mg/L (≈ 3.61 µM); MIC (Proteus mirabilis [16]): 8 mg/L (≈ 14.4 µM) |
